The values below come from ChEMBL document CHEMBL1136943, “Nocathiacin analogs: Synthesis and antibacterial activity of novel water-soluble amides” (Bioorg Med Chem Lett, 2009).

pIC50: −log10 of the molar value. Converted amounts (≈) assume the structure as drawn.

Data set [1] relates to Streptococcus pneumoniae. The experiment in a line: Antibacterial activity against Streptococcus pneumoniae CL2883 in liquid culture by turbidity method. In kind it is functional. Put shortly:
(§1)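 MIC is the lowest concentration giving 100% inhibition of bacterial growth in liquid culture, read by turbidity.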

Data set [2] has as its system Staphylococcus aureus. Description: Antibacterial activity against Staphylococcus aureus MB2865 in liquid culture by turbidity method. In kind it is functional. Put shortly:
as §1

In data set [3] the target is T1, Type-2 angiotensin II receptor (Homo sapiens, UniProt P50052).
T1 sequence (P50052 whole entry): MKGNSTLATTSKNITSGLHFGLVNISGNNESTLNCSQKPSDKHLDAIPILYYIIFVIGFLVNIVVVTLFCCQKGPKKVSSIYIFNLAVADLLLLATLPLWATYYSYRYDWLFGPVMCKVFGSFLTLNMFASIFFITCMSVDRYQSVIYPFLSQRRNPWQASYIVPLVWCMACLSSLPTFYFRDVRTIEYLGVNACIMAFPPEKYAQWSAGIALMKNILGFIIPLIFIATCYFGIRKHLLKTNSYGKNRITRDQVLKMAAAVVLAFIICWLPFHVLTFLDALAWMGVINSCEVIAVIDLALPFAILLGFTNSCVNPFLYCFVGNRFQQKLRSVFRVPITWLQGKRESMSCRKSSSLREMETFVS
The experiment in a line: Inhibition of AT2 receptor. The gist of the method: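 AT2 IC50 derived from four dose levels per compound, following a published protocol.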

Data set [4] has as its system Enterococcus faecalis. The experiment in a line: Antibacterial activity against Enterococcus faecalis C21560 in liquid culture by turbidity method. In kind it is functional. Put shortly:
as §1

Data set [5] concerns Staphylococcus aureus. Description: Antibacterial activity against Staphylococcus aureus infected in mouse model assessed as reduction of kidney burden at 0.5 mg/kg, iv relative to control. In kind it is functional. Put shortly:
(§2)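 Systemic S. aureus infection mouse model (SATOA). Compounds were given iv; […]. Kidney bacterial burden (cfu) was compared with untreated control. ED99 is the dose giving a reduction of at least 2 log10 cfu in kidney burden.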

In data set [6] the test system is Staphylococcus aureus. Description: Antibacterial activity against Staphylococcus aureus infected in mouse model assessed as reduction of >= 2 log 10 cfu kidney burden. In kind it is functional. Put shortly: as §2
In data set [7] the target is Cytochrome P450 2D6 (Homo sapiens, UniProt P10635). The experiment in a line: Inhibition of CYP2D6. In kind it is ADME.
Cytochrome P450 2D6, sequence (P10635 whole entry): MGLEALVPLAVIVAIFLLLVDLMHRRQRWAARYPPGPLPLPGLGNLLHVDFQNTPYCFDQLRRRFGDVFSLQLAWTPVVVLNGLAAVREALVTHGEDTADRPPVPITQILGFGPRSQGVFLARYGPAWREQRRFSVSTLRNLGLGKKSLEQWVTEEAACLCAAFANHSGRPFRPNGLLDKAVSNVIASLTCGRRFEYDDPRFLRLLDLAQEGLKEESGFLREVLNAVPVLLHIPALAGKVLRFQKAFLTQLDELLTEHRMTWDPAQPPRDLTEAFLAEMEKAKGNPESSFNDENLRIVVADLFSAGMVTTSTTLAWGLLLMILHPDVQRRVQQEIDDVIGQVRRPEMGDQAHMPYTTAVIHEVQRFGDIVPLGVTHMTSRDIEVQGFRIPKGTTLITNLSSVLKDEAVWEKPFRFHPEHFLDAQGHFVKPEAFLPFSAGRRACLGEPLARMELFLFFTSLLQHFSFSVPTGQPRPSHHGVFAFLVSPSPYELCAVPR
The target of data set [8] is Cytochrome P450 2C9 (Homo sapiens, UniProt P11712). Description: Inhibition of CYP2C9. In kind it is ADME.
Cytochrome P450 2C9, sequence (P11712 whole entry): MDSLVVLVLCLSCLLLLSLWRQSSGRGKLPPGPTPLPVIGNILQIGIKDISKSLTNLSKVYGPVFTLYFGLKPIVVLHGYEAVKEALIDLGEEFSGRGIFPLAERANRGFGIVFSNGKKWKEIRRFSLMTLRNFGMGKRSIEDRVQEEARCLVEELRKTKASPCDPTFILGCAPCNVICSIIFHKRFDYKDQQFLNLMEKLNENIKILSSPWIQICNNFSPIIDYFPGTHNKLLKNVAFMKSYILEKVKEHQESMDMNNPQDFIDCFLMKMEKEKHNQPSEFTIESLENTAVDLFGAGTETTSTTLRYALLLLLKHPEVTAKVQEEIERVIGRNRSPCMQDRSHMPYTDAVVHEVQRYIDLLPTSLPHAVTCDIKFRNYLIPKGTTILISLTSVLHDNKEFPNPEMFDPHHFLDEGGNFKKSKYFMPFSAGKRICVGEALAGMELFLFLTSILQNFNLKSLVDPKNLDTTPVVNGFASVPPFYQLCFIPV
The nature of data set [9]: Terminal half life in monkey at 1 mg/kg, iv. In kind it is ADME, organism-based, Macaca mulatta. Also noted: dose 1 mg/kg, route intravenous. Particulars: rhesus monkey, in vivo, read-out: beta t1/2 (converted); call rule not given here. Put shortly: (§3)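 Single iv dose of 1 mg/kg in EtOH/PEG400/H2O (10:15:75). Clearance was measured in plasma, with steady-state volume of distribution and terminal half-life derived.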

Data set [10] in a line: Volume of distribution in steady state in monkey at 1 mg/kg, iv. In kind it is ADME, organism-based, Macaca mulatta. Also noted: dose 1 mg/kg, route intravenous. The note with it: rhesus monkey, in vivo, read-out: Vdss. Put shortly:
as §3

Data set [11] deals with T2, Cytochrome P450 2C8 (Homo sapiens, UniProt P10632).
T2 sequence (P10632 whole entry): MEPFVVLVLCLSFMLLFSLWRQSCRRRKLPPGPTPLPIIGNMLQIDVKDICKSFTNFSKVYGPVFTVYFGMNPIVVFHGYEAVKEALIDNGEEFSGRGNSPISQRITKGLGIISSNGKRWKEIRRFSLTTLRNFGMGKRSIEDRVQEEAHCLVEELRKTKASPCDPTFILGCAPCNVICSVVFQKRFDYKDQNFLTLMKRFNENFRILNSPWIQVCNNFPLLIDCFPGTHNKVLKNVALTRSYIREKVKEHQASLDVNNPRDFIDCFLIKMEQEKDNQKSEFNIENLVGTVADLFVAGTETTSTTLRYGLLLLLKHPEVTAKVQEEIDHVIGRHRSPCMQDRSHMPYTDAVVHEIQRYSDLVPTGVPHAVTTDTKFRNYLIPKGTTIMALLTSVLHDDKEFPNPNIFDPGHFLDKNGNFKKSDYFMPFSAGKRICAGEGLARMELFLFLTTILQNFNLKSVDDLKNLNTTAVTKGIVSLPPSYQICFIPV
The experiment in a line: Inhibition of CYP2C8. In kind it is ADME.

Data set [12] can be described thus: Volume of distribution in steady state in mouse at 1 mg/kg, iv. In kind it is ADME, organism-based. Also noted: dose 1 mg/kg, route intravenous. The note with it: in vivo, read-out: Vdss. Put shortly:
as §3

The target of data set [13] is Cytochrome P450 3A4 (Homo sapiens, UniProt P08684). Description: Inhibition of CYP3A4. In kind it is ADME.
Cytochrome P450 3A4, sequence (P08684 whole entry): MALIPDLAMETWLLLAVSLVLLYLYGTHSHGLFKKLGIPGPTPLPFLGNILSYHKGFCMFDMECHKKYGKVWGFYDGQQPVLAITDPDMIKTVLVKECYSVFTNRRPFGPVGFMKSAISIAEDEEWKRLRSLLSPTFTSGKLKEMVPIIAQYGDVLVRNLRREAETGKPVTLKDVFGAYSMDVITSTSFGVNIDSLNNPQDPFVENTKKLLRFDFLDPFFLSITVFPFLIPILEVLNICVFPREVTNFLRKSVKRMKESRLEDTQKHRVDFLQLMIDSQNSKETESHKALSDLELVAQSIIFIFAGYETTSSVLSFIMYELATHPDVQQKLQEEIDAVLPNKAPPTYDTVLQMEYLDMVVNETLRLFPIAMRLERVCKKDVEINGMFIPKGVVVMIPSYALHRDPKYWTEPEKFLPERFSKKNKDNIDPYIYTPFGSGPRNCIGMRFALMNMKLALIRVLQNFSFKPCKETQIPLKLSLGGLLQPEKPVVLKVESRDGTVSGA
Data set [14] concerns the target T3, Cytochrome P450 1A2 (Homo sapiens, UniProt P05177).
T3 sequence (P05177 whole entry): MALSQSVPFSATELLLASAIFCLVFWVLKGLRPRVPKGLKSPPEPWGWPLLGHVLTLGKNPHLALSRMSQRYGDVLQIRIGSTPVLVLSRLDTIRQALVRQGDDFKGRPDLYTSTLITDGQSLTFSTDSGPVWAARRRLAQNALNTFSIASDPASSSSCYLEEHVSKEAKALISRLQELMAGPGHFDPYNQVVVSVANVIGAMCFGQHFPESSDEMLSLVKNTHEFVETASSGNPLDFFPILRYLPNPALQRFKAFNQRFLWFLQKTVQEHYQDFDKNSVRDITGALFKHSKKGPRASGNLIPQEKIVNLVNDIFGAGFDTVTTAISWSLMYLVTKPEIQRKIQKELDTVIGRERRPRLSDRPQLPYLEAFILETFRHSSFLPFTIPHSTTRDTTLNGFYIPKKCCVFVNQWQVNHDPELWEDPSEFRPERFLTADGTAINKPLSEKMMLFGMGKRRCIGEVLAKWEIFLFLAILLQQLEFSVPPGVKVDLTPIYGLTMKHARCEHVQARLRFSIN
The experiment in a line: Inhibition of CYP1A2. In kind it is ADME.

The subject of data set [15] is Staphylococcus aureus. The experiment in a line: Antibacterial activity against methicillin-resistant Staphylococcus aureus. In kind it is functional. Put shortly: (§4)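 MIC taken as the lowest concentration giving 100% inhibition of bacterial growth in liquid culture, judged by turbidity.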
Data set [16] concerns Enterococcus. The experiment in a line: Antibacterial activity against vancomycin-resistant Enterococcus. In kind it is functional. Put shortly: as §4
Data set [17] is described as follows: Volume of distribution in steady state in rat at 1 mg/kg, iv. Also noted: dose 1 mg/kg, route intravenous. In kind it is ADME, organism-based. The note with it: in vivo, read-out: Vdss. Put shortly: as §3
A short description of data set [18]: Plasma clearance in monkey at 1 mg/kg, iv. In kind it is ADME, organism-based, Macaca mulatta. Also noted: dose 1 mg/kg, route intravenous. Particulars: rhesus monkey. The gist of the method:
as §3

The nature of data set [19]: Plasma clearance in dog at 1 mg/kg, iv. In kind it is ADME, organism-based, Canis lupus familiaris. Also noted: dose 1 mg/kg, route intravenous. Put shortly:
as §3

Data set [20] is described as follows: Terminal half life in dog at 1 mg/kg, iv. Also noted: dose 1 mg/kg, route intravenous. The note with it: in vivo, read-out: beta t1/2 (converted). In kind it is ADME, organism-based, Canis lupus familiaris. The gist of the method: as §3
Data set [21] addresses Cytochrome P450 2C19 (Homo sapiens, UniProt P33261). The experiment in a line: Inhibition of CYP2C19. In kind it is ADME.
A short description of data set [22]: Volume of distribution in steady state in dog at 1 mg/kg, iv. In kind it is ADME, organism-based, Canis lupus familiaris. Also noted: dose 1 mg/kg, route intravenous. Particulars: in vivo, read-out: Vdss. Put shortly:
as §3

The subject of data set [23] is Staphylococcus aureus. Description: Antibacterial activity against Staphylococcus aureus infected iv bid dosed mouse model assessed as reduction of colony forming unit in kidney. In kind it is functional. The gist of the method:
as §2

A short description of data set [24]: Terminal half life in rat at 1 mg/kg, iv. Particulars: in vivo, read-out: beta t1/2 (converted). In kind it is ADME, organism-based. Also noted: dose 1 mg/kg, route intravenous. The gist of the method:
as §3

In data set [25] the test system is Staphylococcus aureus. Description: Antibacterial activity against methicillin-resistant Staphylococcus aureus COL infected mouse thigh model assessed as reduction of bacterial load at 1 mg/kg, iv, bid after 24 hrs. In kind it is functional. Put shortly:
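Mouse MRSA COL thigh infection, 4 mice per group. Test article given intravenously, 0.2 ml, twice daily. Thighs harvested aseptically 24 h after challenge. Bacterial load compared with untreated controls as log reduction over 24 h.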

Data set [26] deals with T4, Nuclear receptor subfamily 1 group I member 2 (Homo sapiens, UniProt O75469).
T4 sequence (O75469 whole entry): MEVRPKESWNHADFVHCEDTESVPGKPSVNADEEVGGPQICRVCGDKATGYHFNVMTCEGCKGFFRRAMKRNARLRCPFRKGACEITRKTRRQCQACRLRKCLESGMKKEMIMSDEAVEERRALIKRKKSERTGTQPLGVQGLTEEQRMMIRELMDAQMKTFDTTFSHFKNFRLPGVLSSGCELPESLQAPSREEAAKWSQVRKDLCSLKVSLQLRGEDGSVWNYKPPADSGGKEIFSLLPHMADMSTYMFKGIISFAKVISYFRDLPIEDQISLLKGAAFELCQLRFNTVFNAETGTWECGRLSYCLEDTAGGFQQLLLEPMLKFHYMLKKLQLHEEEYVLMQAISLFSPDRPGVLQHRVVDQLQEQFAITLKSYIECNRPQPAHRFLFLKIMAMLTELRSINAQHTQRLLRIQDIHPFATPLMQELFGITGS
The experiment in a line: Activity at human PXR.

Data set [27] can be described thus: Terminal half life in mouse at 1 mg/kg, iv. In kind it is ADME, organism-based. Also noted: dose 1 mg/kg, route intravenous. Particulars: in vivo, read-out: beta t1/2 (converted). Put shortly:
as §3

A short description of data set [28]: Plasma clearance in rat at 1 mg/kg, iv. Also noted: dose 1 mg/kg, route intravenous. In kind it is ADME, organism-based. Put shortly:
as §3

The subject of data set [29] is Staphylococcus aureus. The experiment in a line: Antibacterial activity against Staphylococcus aureus infected in mouse model assessed as reduction of kidney burden iv relative to control.

Cytochrome P450 2C19, sequence (P33261 whole entry): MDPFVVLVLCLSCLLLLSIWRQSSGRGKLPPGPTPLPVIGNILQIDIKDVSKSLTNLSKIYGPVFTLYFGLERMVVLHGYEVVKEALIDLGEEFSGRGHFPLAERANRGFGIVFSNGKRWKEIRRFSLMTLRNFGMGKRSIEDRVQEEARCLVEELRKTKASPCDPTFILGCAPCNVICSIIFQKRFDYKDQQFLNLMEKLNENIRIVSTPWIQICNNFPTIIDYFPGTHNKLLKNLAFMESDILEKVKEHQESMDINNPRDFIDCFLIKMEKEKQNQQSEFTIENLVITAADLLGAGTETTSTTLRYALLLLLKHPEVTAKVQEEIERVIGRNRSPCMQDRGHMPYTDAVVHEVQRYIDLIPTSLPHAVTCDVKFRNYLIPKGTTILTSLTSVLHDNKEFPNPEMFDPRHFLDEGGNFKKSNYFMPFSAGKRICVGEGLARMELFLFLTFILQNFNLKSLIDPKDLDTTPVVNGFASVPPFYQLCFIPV

As usually defined, the MIC is the least concentration at which growth counts as inhibited. What is called pIC50 is the negative decadic logarithm of the IC50, by convention in mol/L. Regarding `CO/C(C)=C1/NC(=O)[C@H]([C@@H](C)O)NC(=O)c2csc(n2)-c2cc(O)c(-c3nc(C(=O)NCCCN4CCN(C)CC4)cs3)nc2-c2csc(n2)[C@@H]2COC(=O)c3c4c5c(cccc5n3O)COC(=O)[C@@H](O[C@H]3C[C@](C)(O)[C@H](N(C)C)[C@H](C)O3)[C@@H](OC4)[C@H](NC(=O)c3csc1n3)c1nc(cs1)C(=O)N2`, the minimum inhibitory concentration (MIC) in data set [1] was found to be 0.00095 µg/mL (≈ 0.63 nM); in [2] it was 0.015 µg/mL (≈ 9.94 nM); in data set [4], 0.12 µg/mL (≈ 79.5 nM). In addition, the pIC50 in data set [3] was greater than 8.00. Besides, in data set [5], the Activity was 5.8. For the same compound, the ED99 in [6] came out at 0.13 mg/kg.
Usually clearance stands for the volume of plasma or blood freed of the substance per unit of time. As to `CO/C(C)=C1/NC(=O)[C@H]([C@@H](C)O)NC(=O)c2csc(n2)-c2cc(OC)c(-c3nc(C(=O)NCCCN4CCOCC4)cs3)nc2-c2csc(n2)[C@@H]2COC(=O)c3c4c5c(cccc5n3O)COC(=O)[C@@H](O[C@H]3C[C@](C)(O)[C@H](N(C)C)[C@H](C)O3)[C@@H](OC4)[C@H](NC(=O)c3csc1n3)c1nc(cs1)C(=O)N2`, the pIC50 is no more than 4.00 in data set [7]; no more than 4.00 in data set [8]; 4.15 in data set [11]; no more than 4.00 in data set [13]; no more than 4.00 in data set [14]; 5.29 in [3]. The pIC50 in [21] is no more than 4.00. The half-life in data set [9] was 6.5 h; in data set [20] it was 5.4 h; in [24], 6.4 h; in [27], 5 h. Also, the Vd in [10] was determined as 1.2 L/kg; in data set [12] it was 18.7 L/kg; in [17], 15.5 L/kg; in [22] it was 3.3 L/kg. For the same compound, the MIC was 0.01 µg/mL (≈ 6.62 nM) in data set [2], 0.00095 µg/mL (≈ 0.629 nM) in data set [15] and 0.06 µg/mL (≈ 39.7 nM) in data set [16]. The clearance turned out to be 15 mL/min/kg in data set [18], 15.6 mL/min/kg in data set [19] and 51.3 mL/min/kg in [28]. Further, the ED99 in [23] is 0.27 mg/kg. In addition, the Activity in data set [25] was 1.22; in data set [26] it was “Not Active”.
In the case of `CO/C(C)=C1/NC(=O)[C@H]([C@@H](C)O)NC(=O)c2csc(n2)-c2cc(O)c(-c3nc(C(=O)NCCCN4CCOCC4)cs3)nc2-c2csc(n2)[C@@H]2COC(=O)c3c4c5c(cccc5n3O)COC(=O)[C@@H](O[C@H]3C[C@](C)(O)[C@H](N(C)C)[C@H](C)O3)[C@@H](OC4)[C@H](NC(=O)c3csc1n3)c1nc(cs1)C(=O)N2`, the MIC in data set [1] stood at 0.007 µg/mL (≈ 4.68 nM); in data set [2], 0.011 µg/mL (≈ 7.35 nM); in [4], 0.016 µg/mL (≈ 10.7 nM). Also, in [29], the Activity was 4.68. The compound also had a pIC50 in [3] of 6.59. Also, the ED99 in data set [6] is 0.24 mg/kg.
